Assay results reported in ChEMBL document CHEMBL1938291, “Activity of novel quinoxaline-derived chalcones on in vitro glioma cell proliferation” (Eur J Med Chem, 2012).
Converted amounts (≈) assume the structure as drawn. The source made the active and inactive calls. The calls are words filed in the database; no cut-off is given here.

Key:
C6 [1] = assay: Antiproliferative activity against rat C6 cells at 2 ug/ml after 48 hrs by hemocytometric analysis; type: functional; conditions: C6, 48 h
Summary of the method: (§1)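 Doxorubicin at 2 μg/mL for 48 h on C6 and U-138 MG cells. Proliferation measured as percentage inhibition.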

[2] = Antiproliferative activity against human U138MG cells at 2 ug/ml after 48 hrs by hemocytometric analysis; type: functional; conditions: U138-MG; summary of the method: as §1
C6 [3] = assay: Cytotoxicity against rat C6 cells at 5 ug/ml after 48 hrs by MTT assay; type: functional
Summary of the method: (§2)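 MTT viability assay. C6 seeded at 1×10^3 cells/well in DMEM/5% FBS and U-138 MG in DMEM/15% FBS. Exposed to 0.1, 0.5, 1, 5, 10 μg/ml for 24, 48 or 72 h, or to AS605240 at 100 nM, 10 μM or 30 μM for 48 h. Vehicle 0.01% DMSO. Viability given as % of control, mean ± SEM of 3 experiments in triplicate. IC50 as geometric mean with 95% confidence limits.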

C6 [4] = assay: Cytotoxicity against rat C6 cells after 48 hrs by MTT assay; type: functional, cell-based; conditions: C6, 48 h; summary of the method: as §2
[5] = Cytotoxicity against human U138MG cells at 5 ug/ml after 48 hrs by MTT assay; type: functional, U138-MG; summary of the method: as §2
U138-MG [6] = assay: Cytotoxicity against human U138MG cells at 0.1 to 0.5 ug/ml after 48 to 72 hrs by MTT assay; type: functional, cell-based; summary of the method: as §2
[7] = Antiproliferative activity against human U138MG cells after 24 to 72 hrs by hemocytometric analysis; type: functional, cell-based; conditions: U138-MG
Summary of the method: (§3)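 Cell-count proliferation assay. U-138 MG seeded at 1×10^4 cells/well in DMEM/15% FBS and C6 at 5×10^3 cells/well in DMEM/5% FBS, grown 24 h. Medium changed, then chalcones (0.1–10 μg/ml) or AS605240 (100 nM, 10 μM, 30 μM) added. Cells washed in Ca/Mg-free PBS, trypsin/EDTA-detached and counted in a Neubauer chamber. Inhibition versus control, mean ± SEM of 3 experiments in triplicate.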

C6 [8] = assay: Antiproliferative activity against rat C6 cells after 24 to 72 hrs by hemocytometric analysis; type: functional, cell-based; summary of the method: as §3
U138-MG [9] = assay: Antiproliferative activity against human U138MG cells at 0.1 to 0.5 ug/ml after 24 hrs by hemocytometric analysis; type: functional, cell-based; summary of the method: as §3
C6 [10] = assay: Cytotoxicity against rat C6 cells at 0.1 to 0.5 ug/ml after 24 hrs by MTT assay; type: functional, cell-based; summary of the method: as §2
C6 [11] = assay: Antiproliferative activity against rat C6 cells at 0.1 to 0.5 ug/ml after 48 to 72 hrs by hemocytometric analysis; type: functional, cell-based; summary of the method: as §3
C6 [12] = assay: Antiproliferative activity against rat C6 cells at 0.1 to 0.5 ug/ml by hemocytometric analysis; type: functional, cell-based; conditions: TDE = time-dependent effect; summary of the method: as §3
U138-MG [13] = assay: Cytotoxicity against human U138MG cells at 0.1 to 0.5 ug/ml after 24 hrs by MTT assay; type: functional, cell-based; summary of the method: as §2
[14] = Antiproliferative activity against human U138MG cells at 5 ug/ml after 24 to 72 hrs by hemocytometric analysis; type: functional, U138-MG; summary of the method: as §3
U138-MG [15] = assay: Antiproliferative activity against human U138MG cells at 0.1 to 0.5 ug/ml by hemocytometric analysis; type: functional, cell-based; conditions: TDE = time-dependent effect; summary of the method: as §3
U138-MG [16] = assay: Cytotoxicity against human U138MG cells at 0.1 to 0.5 ug/ml by MTT assay; type: functional, cell-based; conditions: TDE = time-dependent effect; summary of the method: as §2
C6 [17] = assay: Cytotoxicity against rat C6 cells at 0.1 to 0.5 ug/ml by MTT assay; type: functional, cell-based; conditions: TDE = time-dependent effect; summary of the method: as §2
U138-MG [18] = assay: Antiproliferative activity against human U138MG cells at 0.1 to 0.5 ug/ml after 48 to 72 hrs by hemocytometric analysis; type: functional, cell-based; summary of the method: as §3
C6 [19] = assay: Cytotoxicity against rat C6 cells at 0.1 to 0.5 ug/ml after 48 to 72 hrs by MTT assay; type: functional, cell-based; summary of the method: as §2
C6 [20] = assay: Antiproliferative activity against rat C6 cells at 5 ug/ml after 24 to 72 hrs by hemocytometric analysis; type: functional; summary of the method: as §3
C6 [21] = assay: Antiproliferative activity against rat C6 cells at 0.1 to 0.5 ug/ml after 24 hrs by hemocytometric analysis; type: functional, cell-based; summary of the method: as §3
C6 [22] = assay: Cell cycle arrest in rat C6 cells assessed as accumulation at sub-G1/G0 phase after 12 hrs by flow cytometric analysis; type: functional, cell-based
Summary of the method: (§4)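 C6 cells at 3×10^5 per well, in triplicate, given 0.1% DMSO vehicle or 2.5 μg/ml for 6, 12 or 24 h. Ethanol-fixed (70%), stained with propidium iodide/RNase/Triton, 10,000 cells acquired by flow cytometry. Results are relative cell numbers in sub-G1/G1, S and G2/M, from 6 independent experiments.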

C6 [23] = assay: Inhibition of PI3Kgamma-mediated Akt activation in rat C6 cells at 5 ug/ml after 30 mins by flow cytometric analysis; type: cell-based
Summary of the method: (§5)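 C6 cells (2×10^5/well) grown 24 h in 5% FBS DMEM, then serum-starved 24 h in 0.5% FBS. Treated with 5 μg/ml test compound or 30 μM AS605240 plus 5% FBS stimulus, 15 or 30 min. Cells trypsinized, fixed, permeabilized, stained 30 min with AKT antibody and read by flow cytometry. Controls: unstimulated, and 5% FBS plus 0.01% DMSO.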

C6 [24] = assay: Inhibition of PI3Kgamma-mediated Akt activation in rat C6 cells at 5 ug/ml after 15 mins by flow cytometric analysis; type: cell-based; summary of the method: as §5
C6 [25] = assay: Cell cycle arrest in rat C6 cells assessed as accumulation at sub-G1/G0 phase after 6 hrs by flow cytometric analysis; type: functional, cell-based; summary of the method: as §4
C6 [26] = assay: Cell cycle arrest in rat C6 cells assessed as accumulation at sub-G1/G0 phase at 2.5 ug/ml after 24 hrs by flow cytometric analysis (reference value: 57.9%); type: functional; summary of the method: as §4
C6 [27] = assay: Antiproliferative activity against rat C6 cells assessed as growth inhibition at 30 uM after 48 hrs by hemocytometric analysis; type: functional; conditions: C6, 48 h, read-out: GI; summary of the method: as §3
C6 [28] = assay: Inhibition of PI3Kgamma-mediated Akt activation in rat C6 cells at 30 uM after 15 mins by flow cytometric analysis; type: cell-based; summary of the method: as §5
[29] = Growth inhibition of human U138MG cells at 30 uM after 48 by MTT assay; type: functional; conditions: U138-MG, read-out: GI; summary of the method: as §2
U138-MG [30] = assay: Antiproliferative activity against human U138MG cells at 100 nM after 48 by hemocytometric analysis; type: functional, cell-based; summary of the method: as §3
C6 [31] = assay: Antiproliferative activity against rat C6 cells at 100 nM after 48 hrs by hemocytometric analysis; type: functional, cell-based; summary of the method: as §3
C6 [32] = assay: Growth inhibition of rat C6 cells at 30 uM after 48 hrs by MTT assay; type: functional; conditions: C6, 48 h, read-out: GI; summary of the method: as §2
C6 [33] = assay: Inhibition of PI3Kgamma-mediated Akt activation in rat C6 cells at 30 uM after 30 mins by flow cytometric analysis; type: cell-based; summary of the method: as §5
C6 [34] = assay: Cytotoxicity against rat C6 cells at 100 nM after 48 hrs by MTT assay; type: functional, cell-based; summary of the method: as §2
U138-MG [35] = assay: Cytotoxicity against human U138MG cells at 100 nM after 48 by MTT assay; type: functional, cell-based; summary of the method: as §2
[36] = Antiproliferative activity against human U138MG cells assessed as growth inhibition at 30 uM after 48 by hemocytometric analysis; type: functional; conditions: U138-MG, read-out: GI; summary of the method: as §3

SMILES | Imax (C6 [3]) | IC50 (C6 [4]) | Imax [5] | Activity (U138-MG [6]) | IC50 [7] | IC50 (C6 [8]) | Activity (U138-MG [9]) | Activity (C6 [10]) | Activity (C6 [11]) | Activity (C6 [12]) | Activity (U138-MG [13]) | Imax [14] | Activity (U138-MG [15]) | Activity (U138-MG [16]) | Activity (C6 [17]) | Activity (U138-MG [18]) | Activity (C6 [19]) | Imax (C6 [20]) | Activity (C6 [21]) | also measured
COc1cccc2c1C(=O)c1c(O)c3c(c(O)c1C2=O)C[C@@](O)(C(=O)CO)C[C@@H]3O[C@H]1C[C@H](N)[C@H](O)[C@H](C)O1 [DOXORUBICIN] | – | – | – | – | – | – | – | – | – | – | – | – | – | – | – | – | – | – | – | inhibition at 2 µg/mL (C6 [1]): 27%; inhibition at 2 µg/mL [2]: 31%
O=C(/C=C/c1ccc2nccnc2c1)c1ccccc1 | 60% | 4.63 µg/mL (≈ 17.8 µM) | 21% | – | – | – | – | – | – | – | – | – | – | – | – | – | – | – | – | –
COc1ccc(C(=O)/C=C/c2ccc3nccnc3c2)cc1 | 53% | 4.42 µg/mL (≈ 15.2 µM) | 34% | Active | 2.67 µg/mL (≈ 9.2 µM) | 2.19 µg/mL (≈ 7.54 µM) | inactive | inactive | Active | tde | inactive | 84% | tde | tde | tde | Active | Active | 90% | inactive | –
O=C(/C=C/c1ccc2nccnc2c1)c1ccc([N+](=O)[O-])cc1 | 26% | – | 9% | – | – | – | – | – | – | – | – | – | – | – | – | – | – | – | – | –
COc1ccc(OC)c(C(=O)/C=C/c2ccc3nccnc3c2)c1 | 50% | 2.66 µg/mL (≈ 8.3 µM) | 36% | Active | 2.64 µg/mL (≈ 8.24 µM) | 1.35 µg/mL (≈ 4.21 µM) | inactive | inactive | Active | tde | inactive | 87% | tde | tde | tde | Active | Active | 85% | inactive | Activity (C6 [22]): Active; inhibition (C6 [23]): 46%; inhibition (C6 [24]): 60%; Activity (C6 [25]): Active; Activity (C6 [26]): 66.4%
COc1ccc(C(=O)/C=C/c2ccc3nccnc3c2)c(OC)c1 | 52% | 4.6 µg/mL (≈ 14.4 µM) | 42% | Active | 2.48 µg/mL (≈ 7.74 µM) | 1.53 µg/mL (≈ 4.78 µM) | inactive | inactive | Active | tde | inactive | 86% | tde | tde | tde | Active | Active | 67% | inactive | –
COc1ccc(C(=O)/C=C/c2ccc3nccnc3c2)cc1OC | 51% | 4.16 µg/mL (≈ 13 µM) | 33% | Active | 2.29 µg/mL (≈ 7.15 µM) | 1 µg/mL (≈ 3.12 µM) | inactive | inactive | Active | tde | inactive | 84% | tde | tde | tde | Active | Active | 82% | inactive | –
O=C(/C=C/c1ccc2nccnc2c1)c1ccc(Br)cc1 | 56% | 9.19 µg/mL (≈ 27.1 µM) | 16% | – | – | – | – | – | – | – | – | – | – | – | – | – | – | – | – | –
O=C1NC(=O)/C(=C/c2ccc3nccnc3c2)S1 | – | – | – | – | – | – | – | – | – | – | – | – | – | – | – | – | – | – | – | inhibition of growth at 30 µM (C6 [27]): 73%; inhibition (C6 [28]): 31%; inhibition of growth at 30 µM [29]: 10%; Activity (U138-MG [30]): inactive; Activity (C6 [31]): inactive; inhibition of growth at 30 µM (C6 [32]): 35%; inhibition (C6 [33]): 41%; Activity (C6 [34]): inactive; Activity (U138-MG [35]): inactive; inhibition of growth at 30 µM [36]: 10%
O=C(/C=C/c1ccc2nccnc2c1)c1ccc2c(c1)OCO2 | 55% | 8.39 µg/mL (≈ 27.6 µM) | 15% | – | – | – | – | – | – | – | – | – | – | – | – | – | – | – | – | –
